Experimental data published in ChEMBL document CHEMBL3232876, “Novel R-(+)-limonene-based thiosemicarbazones and their antitumor activity against human tumor cell lines” (Eur J Med Chem, 2014).
Calls of active or inactive are those of the source. The rule behind the calls is not given here.

Legend:
PC-3 [1] = assay: Growth inhibition of human PC3 cells after 48 hrs by sulforhodamine B assay; assay type: functional; conditions: PC-3, 48 h
Procedure, shortened: (§1)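 Tumour lines from NCI and Vero from the Rio de Janeiro Cell Bank, grown in RPMI 1640 with 5% fetal bovine serum, with penicillin:streptomycin added to experimental cultures. Each compound was tested at four 10-fold dilutions; sulforhodamine B staining at time zero and 48 h. Proliferation was calculated against T0 and drug-free controls, and GI50 came from sigmoidal regression of the concentration-response curves. Representative experiment in triplicate.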

[2] = Growth inhibition of human UACC62 cells after 48 hrs by sulforhodamine B assay; assay type: functional; conditions: UACC-62, 48 h; procedure, shortened: as §1
NCI-H460 = assay: Growth inhibition of human NCI-H460 cells after 48 hrs by sulforhodamine B assay; assay type: functional; conditions: NCI-H460, 48 h; procedure, shortened: as §1
786-0 = assay: Growth inhibition of human 786-0 cells after 48 hrs by sulforhodamine B assay; assay type: functional; conditions: 786-0, 48 h; procedure, shortened: as §1
[3] = Growth inhibition of human NCI-ADR-RES cells after 48 hrs by sulforhodamine B assay; assay type: functional; procedure, shortened: as §1
[4] = Growth inhibition of human OVCAR3 cells after 48 hrs by sulforhodamine B assay; assay type: functional; conditions: OVCAR-3, 48 h; procedure, shortened: as §1
HT-29 = assay: Growth inhibition of human HT-29 cells after 48 hrs by sulforhodamine B assay; assay type: functional; conditions: HT-29, 48 h; procedure, shortened: as §1
U-251 = assay: Growth inhibition of human U251 cells after 48 hrs by sulforhodamine B assay; assay type: functional; conditions: U-251, 48 h; procedure, shortened: as §1
[5] = (§2) Growth inhibition of African green monkey Vero cells after 48 hrs by sulforhodamine B assay; assay type: cell-based; conditions: chlorocebus sabaeus, Vero cells; procedure, shortened: as §1
Vero = assay: as §2; assay type: cell-based; conditions: chlorocebus sabaeus, vero, 48 h; procedure, shortened: as §1
PC-3 [6] = assay: Cytotoxicity against human PC3 cells assessed as cell death after 48 hrs by sulforhodamine B assay; assay type: functional
Procedure, shortened: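 NCI-supplied tumour cells in RPMI 1640 with 5% fetal bovine serum; experimental cultures also had penicillin:streptomycin. Cells were exposed for 48 h to four 10-fold concentrations (0.25 to 250 […]), with readings at time zero and at 48 h. LC50 (concentration giving 50% cell death) came from sigmoidal regression of concentration–response curves.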

MCF7 = assay: Growth inhibition of human MCF7 cells after 48 hrs by sulforhodamine B assay; assay type: functional; conditions: MCF7, 48 h; procedure, shortened: as §1
K562 = assay: Growth inhibition of human K562 cells after 48 hrs by sulforhodamine B assay; assay type: functional; conditions: K562, 48 h; procedure, shortened: as §1
[7] = Ratio of compound GI50 to paclitaxel GI50 for African green monkey Vero cells; assay type: ADME, cell-based; conditions: chlorocebus sabaeus, read-out: RatioGI50

| SMILES | GI50 (PC-3 [1]) [µM] | TGI (PC-3 [1]) [µM] | GI50 [2] [µM] | TGI [2] [µM] | GI50 (NCI-H460) [µM] | TGI (NCI-H460) [µM] | GI50 (786-0) [µM] | TGI (786-0) [µM] | GI50 [3] [µM] | TGI [3] [µM] | GI50 [4] [µM] | TGI [4] [µM] | GI50 (HT-29) [µM] | TGI (HT-29) [µM] | GI50 (U-251) [µM] | TGI (U-251) [µM] | GI50 at 48 h [5] [µM] | TGI (Vero) [µM] | GI50 (MCF7) [µM] | TGI (MCF7) [µM] | other results |
| --- | --- | --- | --- | --- | --- | --- | --- | --- | --- | --- | --- | --- | --- | --- | --- | --- | --- | --- | --- | --- | --- |
| CC1=CC[C@H](C(C)(C)NC(=S)N/N=C/c2ccccc2[N+](=O)[O-])CC1 | 1.7 | 6.4 | 10.6 | 92.2 | 5 | 32.7 | 68.5 | > 100 | 19.2 | > 100 | 8.5 | 25.8 | 7.9 | 70.8 | 20.2 | > 100 | 21.6 | > 100 | 1.2 | 94.7 | Activity (PC-3 [6]): Active; GI50 (K562): 0.3 µM; TGI (K562): > 100 µM |
| CC1=CC[C@H](C(C)(C)NC(=S)N/N=C/c2ccccc2O)CC1 | < 0.04 | 0.9 | 2.8 | 10.8 | 1.9 | 8.4 | 4.6 | 12.1 | 3.7 | 10.9 | 5.5 | 11.8 | 10.9 | 16.6 | 6.4 | 10.6 | 3.1 | 11.2 | 2.2 | 17.5 | selectivity ratio [7]: 100; CC50 (PC-3 [6]; PC-3, 48 h, read-out: LC50 (the source's name)): 12.3 µM; GI50 (K562): 0.8 µM; TGI (K562): > 100 µM |
| CC1=CC[C@H](C(C)(C)NC(=S)N/N=C/c2ccccc2)CC1 | 1.3 | 5.7 | 31.6 | > 100 | 13 | 53.9 | 9.9 | 67 | > 100 | > 100 | 8.7 | 20.6 | 8.8 | 22.2 | 26.3 | 71.4 | 20.5 | > 100 | 8.4 | 84.4 | Activity (PC-3 [6]): Active; GI50 (K562): 6.3 µM; TGI (K562): 47.6 µM |
| CC1=CC[C@H](C(C)(C)NC(=S)N/N=C/c2ccc(N(C)C)cc2)CC1 | < 0.04 | < 0.7 | 45.1 | > 100 | 53.4 | > 100 | 87 | > 100 | > 100 | > 100 | > 100 | > 100 | 46.5 | > 100 | 57.7 | > 100 | 75.6 | > 100 | 26.8 | > 100 | Activity (PC-3 [6]): Active; GI50 (K562): 22.6 µM; TGI (K562): > 100 µM |
| CC1=CC[C@H](C(C)(C)NC(=S)N/N=C(\C)c2ccccc2)CC1 | > 100 | > 100 | > 100 | > 100 | > 100 | > 100 | > 100 | > 100 | > 100 | > 100 | > 100 | > 100 | 29.5 | > 100 | > 100 | > 100 | > 100 | > 100 | 20.7 | > 100 | GI50 (K562): > 100 µM; TGI (K562): > 100 µM |
| COc1cc(/C=N/NC(=S)NC(C)(C)[C@H]2CC=C(C)CC2)ccc1O | 0.3 | 8.3 | 14.7 | 42.3 | > 100 | > 100 | 12.9 | 35.4 | 23.9 | > 100 | 53.5 | > 100 | < 0.04 | < 0.7 | 11.7 | 32.6 | 19.7 | 91.8 | 14.8 | 63.9 | GI50 (K562): 1.9 µM; TGI (K562): 85.2 µM |
| COc1ccc(/C=N/NC(=S)NC(C)(C)[C@H]2CC=C(C)CC2)cc1 | < 0.04 | 1.2 | 13.3 | 70.4 | 22.5 | 47.8 | 8.9 | 29.6 | 43.8 | 50.4 | 7.9 | 21.2 | 8.4 | 33.6 | 11.4 | 71.9 | 12.2 | 70.1 | 31.2 | 37.7 | Activity (PC-3 [6]): Active; GI50 (K562): 1.5 µM; TGI (K562): 30.7 µM |
| CC1=CC[C@H](C(C)(C)NC(=S)N/N=C/c2ccc(C)cc2)CC1 | < 0.04 | 0.9 | 75.9 | > 100 | 75.7 | > 100 | 87.2 | > 100 | 78.5 | > 100 | 67.2 | > 100 | 20.2 | 94.5 | 89.2 | > 100 | 81.4 | > 100 | 15.2 | 93.6 | GI50 (K562): 1.6 µM; TGI (K562): 56.8 µM |
